In ChEMBL document CHEMBL1914430, “Synthesis of some new 1,3,5-trisubstituted pyrazolines bearing benzene sulfonamide as anticancer and anti-inflammatory agents” (Bioorg Med Chem Lett, 2011):

What was measured:
Assay type in all cases: functional
Rattus norvegicus = assay: Antiinflammatory activity in Wistar rat assessed as inhibition of carrageenan-induced hind paw edema at 20 mg/kg, po administered 30 mins before carrageenan challenge measured after 3 hrs by plethysmometer
Procedure, shortened: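 Wistar rats of either sex, 150–175 g, fasted 16 h, n = 6 per group. Compound given orally at 20 mg/kg as a suspension in 1% CMC in water (10 mL/kg); controls got vehicle only. After 30 min, 0.1 mL of 1% carrageenan in saline was injected subplantar into the left hind paw. Paw volume was measured by plethysmometer at 0, 3 and 5 h. Inhibition = (1 − Vt/Vc) × 100, reported as mean ± SEM.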

MCF7 = assay: Anticancer activity against human MCF7 cells after 48 hrs; settings: MCF7, 48 h
Procedure, shortened: (§1)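 NCI Drug Evaluation Branch 60-cell-line screen across leukemia, melanoma, lung, colon, CNS, ovarian, renal, prostate and breast panels. The incubation period is 48 h. Parameters are derived from dose–response data: GI50 is the concentration giving 50% decrease in net growth, TGI is total growth inhibition, and LC50 is net 50% loss of initial cells. Values beyond the tested range are reported as greater or less than the maximum or minimum concentration.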

T47D = assay: Anticancer activity against human T47D cells after 48 hrs
Procedure, shortened: (§2)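 NCI ~60 human tumour cell line panel with a 48 h incubation. GI50 is the concentration giving a 50% fall in net growth, TGI gives total growth inhibition, and LC50 gives a net 50% loss of initial cells. An effect not reached or exceeded is reported as greater or less than the highest or lowest concentration tested.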

UO-31 = assay: Anticancer activity against human UO31 cells after 48 hrs; settings: UO-31, 48 h; procedure, shortened: as §2
SK-MEL-5 = assay: Anticancer activity against human SK-MEL-5 cells after 48 hrs; settings: SK-MEL-5, 48 h
Procedure, shortened: (§3)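 NCI 60-line panel protocol with a 48 h incubation. Per line: GI50 = concentration giving 50% decrease in net cell growth; TGI = total growth inhibition; LC50 = net 50% loss of initial cells. When the level was not reached or was exceeded, the value is given as greater or less than the highest or lowest concentration tested.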

PC-3 = assay: Anticancer activity against human PC3 cells after 48 hrs; settings: PC-3, 48 h; procedure, shortened: as §3
[1] = Anticancer activity against human Hs 578T cells after 48 hrs; procedure, shortened: as §1
K562 = assay: Anticancer activity against human K562 cells after 48 hrs; settings: K562, 48 h; procedure, shortened: as §1
SN12C = assay: Anticancer activity against human SN12C cells after 48 hrs; procedure, shortened: as §3
DU-145 = assay: Anticancer activity against human DU145 cells after 48 hrs; settings: DU-145, 48 h; procedure, shortened: as §1
SF-539 = assay: Anticancer activity against human SF539 cells after 48 hrs; settings: SF-539, 48 h; procedure, shortened: as §3
MDA-MB-468 = assay: Anticancer activity against human MDA-MB-468 cells after 48 hrs; settings: MDA-MB-468, 48 h; procedure, shortened: as §1
Malme-3M = assay: Anticancer activity against human MALME-3M cells after 48 hrs; procedure, shortened: as §1
A549 = assay: Anticancer activity against human A549 cells after 48 hrs; settings: A549, 48 h; procedure, shortened: as §1
U-251 = assay: Anticancer activity against human U251 cells after 48 hrs; settings: U-251, 48 h; procedure, shortened: as §2
TK-10 = assay: Anticancer activity against human TK10 cells after 48 hrs; settings: TK-10, 48 h; procedure, shortened: as §2
SR = assay: Anticancer activity against human SR cells after 48 hrs; procedure, shortened: as §3
HOP-92 = assay: Anticancer activity against human HOP92 cells after 48 hrs; settings: HOP-92, 48 h; procedure, shortened: as §1
HCT-116 = assay: Anticancer activity against human HCT116 cells after 48 hrs; settings: HCT-116, 48 h; procedure, shortened: as §1
786-0 = assay: Anticancer activity against human 786-0 cells after 48 hrs; settings: 786-0, 48 h; procedure, shortened: as §1
HCT-15 = assay: Anticancer activity against human HCT15 cells after 48 hrs; settings: HCT-15, 48 h; procedure, shortened: as §1
HT-29 = assay: Anticancer activity against human HT-29 cells after 48 hrs; settings: HT-29, 48 h; procedure, shortened: as §1
IGROV-1 = assay: Anticancer activity against human IGROV1 cells after 48 hrs; settings: IGROV-1, 48 h; procedure, shortened: as §1
SF-295 = assay: Anticancer activity against human SF295 cells after 48 hrs; settings: SF-295, 48 h; procedure, shortened: as §3
MDA-MB-231 = assay: Anticancer activity against human MDA-MB-231 cells after 48 hrs; settings: MDA-MB-231, 48 h; procedure, shortened: as §1
EKVX = assay: Anticancer activity against human EKVX cells after 48 hrs; procedure, shortened: as §1
HCC 2998 = assay: Anticancer activity against human HCC2998 cells after 48 hrs; settings: HCC 2998, 48 h; procedure, shortened: as §1
CCRF-CEM = assay: Anticancer activity against human CCRF-CEM cells after 48 hrs; procedure, shortened: as §1
NCI-H460 = assay: Anticancer activity against human NCI-H460 cells after 48 hrs; settings: NCI-H460, 48 h; procedure, shortened: as §3
UACC-257 = assay: Anticancer activity against human UACC257 cells after 48 hrs; settings: UACC-257, 48 h; procedure, shortened: as §2
[2] = read-out: LC50 (the source's name)

In the case of `Cc1cc(O)c(C2=NN(c3ccc(S(N)(=O)=O)cc3)C(c3ccccc3Cl)C2)cc1Cl` (stereo not given), the inhibition in vivo at 20 mg/kg (Rattus norvegicus) is reported as 55.3%, the GI50 (MCF7) is reported as 1.75 µM and the LC50 (MCF7) is reported as 6.35 µM. For the same compound, the TGI (MCF7) was 3.33 µM, the GI50 (T47D) was 2.81 µM and the TGI (T47D) was 10.3 µM. For the same compound, the CC50 (T47D; [2]) was 82.3 µM, the GI50 (UO-31) was 2.66 µM and the TGI (UO-31) was 16.2 µM. The CC50 (UO-31; [2]) was 48 µM, the GI50 (SK-MEL-5) was 3.85 µM and the LC50 (SK-MEL-5) was 36 µM. For the same compound, the TGI (SK-MEL-5) was 12.3 µM, the GI50 (PC-3) was 1.58 µM and the TGI (PC-3) was 3.32 µM. The CC50 (PC-3; [2]) was 6.98 µM, the GI50 [1] was 3.28 µM and the CC50 [1, 2] was over 100 µM. It also gave a GI50 (K562) of 3.26 µM, an LC50 (concentration killing 50% of initial cells) (K562) of over 100 µM and a GI50 (SN12C) of 2.55 µM. The LC50 (SN12C) was 29.4 µM, the TGI (SN12C) was 6.32 µM and the GI50 (DU-145) was 2.01 µM. For the same compound, the LC50 (concentration causing net 50% loss of initial cells) (DU-145) was 7.35 µM, the TGI (DU-145) was 3.85 µM and the GI50 (SF-539) was 1.79 µM. The LC50 (concentration causing net 50% loss of initial cells) (SF-539) was 5.9 µM, the TGI (SF-539) was 3.25 µM and the GI50 (MDA-MB-468) was 2.22 µM. For the same compound, the TGI (MDA-MB-468) was 4.74 µM, the CC50 (MDA-MB-468; [2]) was over 100 µM and the GI50 (Malme-3M) was 2.62 µM. It also gave a TGI (Malme-3M) of 6.46 µM, a CC50 (Malme-3M; [2]) of over 100 µM and a GI50 (A549) of 3.82 µM. The LC50 (net 50% loss of initial cells) (A549) was over 100 µM, the TGI (A549) was 19.3 µM and the GI50 (U-251) was 2.25 µM. For the same compound, the TGI (U-251) was 5.02 µM, the CC50 (U-251; [2]) was 36.9 µM and the GI50 (TK-10) was 2.64 µM. The LC50 (TK-10) was 33.9 µM, the TGI (TK-10) was 5.86 µM and the GI50 (SR) was 2.97 µM. It also gave an LC50 (concentration killing 50% of initial cells) (SR) of over 100 µM, a GI50 (HOP-92) of 1.94 µM and a TGI (HOP-92) of 6.32 µM. It also gave a CC50 (HOP-92; [2]) of 3.12 µM, a GI50 (HCT-116) of 1.76 µM and a TGI (HCT-116) of 3.15 µM. It also gave a CC50 (HCT-116; [2]) of 5.61 µM, a GI50 (786-0) of 2.25 µM and a TGI (786-0) of 4.52 µM. For the same compound, the CC50 (786-0; [2]) was 9.1 µM, the GI50 (HCT-15) was 3.69 µM and the TGI (HCT-15) was 16.6 µM. The CC50 (HCT-15; [2]) was over 100 µM, the GI50 (HT-29) was 1.92 µM and the TGI (HT-29) was 3.63 µM. The CC50 (HT-29; [2]) was 6.83 µM, the GI50 (IGROV-1) was 2.58 µM and the LC50 (net 50% loss of initial cells) (IGROV-1) was 47.2 µM. For the same compound, the TGI (IGROV-1) was 14 µM, the GI50 (SF-295) was 1.59 µM and the LC50 (concentration giving net 50% loss of initial cells) (SF-295) was 6.34 µM. It also gave a TGI (SF-295) of 3.18 µM, a GI50 (MDA-MB-231) of 2.14 µM and a TGI (MDA-MB-231) of 4.52 µM. The CC50 (MDA-MB-231; [2]) was 9.52 µM, the GI50 (EKVX) was 1.95 µM and the TGI (EKVX) was 4.6 µM. The CC50 (EKVX; [2]) was over 100 µM, the GI50 (HCC 2998) was 2.1 µM and the LC50 (net 50% loss of initial cells) (HCC 2998) was 7.3 µM. For the same compound, the TGI (HCC 2998) was 3.91 µM, the GI50 (CCRF-CEM) was 4.81 µM and the LC50 (concentration causing net 50% loss of initial cells) (CCRF-CEM) was over 100 µM. The TGI (CCRF-CEM) was over 100 µM, the GI50 (NCI-H460) was 2.16 µM and the LC50 (50% lethal concentration) (NCI-H460) was 8.21 µM. For the same compound, the TGI (NCI-H460) was 4.21 µM, the GI50 (UACC-257) was 11.8 µM and the LC50 (UACC-257) was over 100 µM. The TGI (UACC-257) was 79.6 µM.
